ChEMBL document CHEMBL5360615, “Pharmacological and Physicochemical Properties Optimization for Dual-Target Dopamine D3 (D3R) and μ-Opioid (MOR) Receptor Ligands as Potentially Safer Analgesics” (J Med Chem, 2023)
pEC50, pIC50, pKi: −log10 of the molar value. Calls of active or inactive are those of the source. The rule behind the calls is not given here.

Assays:
D(3) dopamine receptor [1] = biological target: T1, D(3) dopamine receptor (Homo sapiens, UniProt P35462); test: Displacement of [3H]N-methylspiperone from human D3R receptor expressed in HEK293T cell membrane assessed as inhibition constant incubated for 60 mins by MicroBeta scintillation counting method; type: cell membranes
Mu-type opioid receptor [2] = biological target: Mu-type opioid receptor (Homo sapiens, UniProt P35372); test: Displacement of [3H]-DAMGO from human MOR receptor expressed in HEK293T cell membrane assessed as inhibition constant incubated for 60 mins by MicroBeta scintillation counting method; type: cell membranes
Method in brief: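 HEK293 cells stably expressing human MOR, grown in DMEM with 10% FBS and hygromycin B; membranes prepared from confluent cells. Binding buffer 50 mM Tris, 5 mM MgCl2, pH 7.4. Nonspecific binding with 10 μM naloxone. 60 min at RT, then GF/C filtration.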

D(2) dopamine receptor = D(2) dopamine receptor (Homo sapiens, UniProt P14416); test: Displacement of [3H]N-methylspiperone from human D2L receptor expressed in HEK293T cell membrane assessed as inhibition constant incubated for 60 mins by MicroBeta scintillation counting method; type: cell membranes
D(3) dopamine receptor [3] = biological target: T1, D(3) dopamine receptor; test: Partial agonist activity at SNAP-tagged human D3R receptor transfected in HEK293T cells coexpressing wild type Galpha-oA, venus-tagged Gbeta-1 (156 to 239 residues), venus-tagged Ggamma2 (1 to 155 residues) and Rluc8 fused masGRK3ct assessed as Galpha-oA activation using coelenterazine as substrate incubated for 40 mins by BRET based GPA assay; type: functional, cell-based
[4] = biological target: Mu-type opioid receptor (Mus musculus) (UniProt P42866); test: Partial agonist activity at Rluc8 fused mouse MOR transfected in HEK293T cells coexpressing wild type GRK2 assessed as arrestin-3 recruitment at 10 uM using coelenterazine as substrate incubated for 40 mins by BRET assay relative to control; type: functional, cell-based
Method in brief: (§1)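 HEK293T cells transiently transfected with BRET sensors (DNA:PEI 1:6), plated into poly-D-lysine plates and assayed 48 h post-transfection. Cells washed and held in D-PBS 30 min at 37 °C. Coelenterazine h 5 μM final; ligands 10 μM to 0.01 nM. […] At least three independent experiments in duplicate.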

[5] = biological target: Mu-type opioid receptor (Mus musculus) (UniProt P42866); test: Partial agonist activity at SNAP-tagged mouse MOR transfected in HEK293T cells coexpressing wild type Galpha-i2, venus-tagged Gbeta-1 (156 to 239 residues), venus-tagged Ggamma2 (1 to 155 residues) and Rluc8 fused masGRK3ct assessed as Galpha-i2 activation at 10 uM using coelenterazine as substrate incubated for 40 mins by BRET based GPA assay relative to control; type: functional, cell-based
Method in brief: (§2)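 HEK293T cells transiently transfected with BRET sensors (DNA:PEI 1:6), plated into poly-D-lysine plates and assayed 48 h post-transfection. Cells washed and held in D-PBS 30 min at 37 °C. Coelenterazine h 5 μM final; ligands 10 μM to 0.01 nM. At least three independent experiments in duplicate.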

Mu-type opioid receptor [6] = biological target: T2, Mu-type opioid receptor (Mus musculus, UniProt P42866); test: Partial agonist activity at SNAP-tagged mouse MOR transfected in HEK293T cells coexpressing wild type Galpha-i2, venus-tagged Gbeta-1 (156 to 239 residues), venus-tagged Ggamma2 (1 to 155 residues) and Rluc8 fused masGRK3ct assessed as Galpha-i2 activation using coelenterazine as substrate incubated for 40 mins by BRET based GPA assay; type: functional, cell-based; method in brief: as §2
[7] = biological target: Mu-type opioid receptor (Mus musculus) (UniProt P42866); test: Partial agonist activity at Rluc8 fused mouse MOR transfected in HEK293T cells assessed as Nb33 recruitment at 10 uM using coelenterazine as substrate incubated for 40 mins by BRET assay relative to control; type: functional, cell-based; method in brief: as §2
[8] = biological target: Mu-type opioid receptor (Mus musculus) (UniProt P42866); test: Partial agonist activity at Rluc8 fused mouse MOR transfected in HEK293T cells coexpressing wild type GRK2 assessed as arrestin-3 recruitment using coelenterazine as substrate incubated for 40 mins by BRET assay; type: functional, cell-based; method in brief: as §2
D(3) dopamine receptor [9] = biological target: T1, D(3) dopamine receptor; test: Antagonist activity at SNAP-tagged human D3R receptor transfected in HEK293T cells coexpressing wild type Galpha-oA, venus-tagged Gbeta-1 (156 to 239 residues), venus-tagged Ggamma2 (1 to 155 residues) and Rluc8 fused masGRK3ct assessed as Galpha-oA activation using coelenterazine as substrate incubated for 40 mins in presence of quinpirole by BRET based GPA assay; type: functional, cell-based
[10] = biological target: Mu-type opioid receptor (Mus musculus) (UniProt P42866); test: (§3) Partial agonist activity at Rluc8 fused mouse MOR transfected in HEK293T cells assessed as Nb33 recruitment using coelenterazine as substrate incubated for 40 mins by BRET assay; type: functional, cell-based; method in brief: as §2
Mu-type opioid receptor [11] = biological target: T2, Mu-type opioid receptor; test: as §3; type: functional, cell-based; method in brief: as §2
[12] = biological target: Mu-type opioid receptor (Mus musculus) (UniProt P42866); test: Agonist activity at Rluc8 fused mouse MOR transfected in HEK293T cells assessed as Nb33 recruitment at 10 uM using coelenterazine as substrate incubated for 40 mins by BRET assay relative to control; type: functional, cell-based; settings: filed as agonist; method in brief: as §1
[13] = biological target: Mu-type opioid receptor (Mus musculus) (UniProt P42866); test: Agonist activity at Rluc8 fused mouse MOR transfected in HEK293T cells coexpressing wild type GRK2 assessed as arrestin-3 recruitment at 10 uM using coelenterazine as substrate incubated for 40 mins by BRET assay relative to control; type: functional, cell-based; settings: filed as agonist; method in brief: as §1
Mu-type opioid receptor [14] = biological target: T2, Mu-type opioid receptor; test: Agonist activity at Rluc8 fused mouse MOR transfected in HEK293T cells assessed as Nb33 recruitment using coelenterazine as substrate incubated for 40 mins by BRET assay; type: functional, cell-based; method in brief: as §2
Mu-type opioid receptor [15] = biological target: T2, Mu-type opioid receptor; test: Agonist activity at Rluc8 fused mouse MOR transfected in HEK293T cells coexpressing wild type GRK2 assessed as arrestin-3 recruitment using coelenterazine as substrate incubated for 40 mins by BRET assay; type: functional, cell-based; method in brief: as §2
Mu-type opioid receptor [16] = biological target: T2, Mu-type opioid receptor; test: Agonist activity at SNAP-tagged mouse MOR transfected in HEK293T cells coexpressing wild type Galpha-i2, venus-tagged Gbeta-1 (156 to 239 residues), venus-tagged Ggamma2 (1 to 155 residues) and Rluc8 fused masGRK3ct assessed as Galpha-i2 activation using coelenterazine as substrate incubated for 40 mins by BRET based GPA assay; type: functional, cell-based; settings: read-out: EC50; method in brief: as §2

Chain of D(2) dopamine receptor (P14416 whole entry, the tested form may be a part): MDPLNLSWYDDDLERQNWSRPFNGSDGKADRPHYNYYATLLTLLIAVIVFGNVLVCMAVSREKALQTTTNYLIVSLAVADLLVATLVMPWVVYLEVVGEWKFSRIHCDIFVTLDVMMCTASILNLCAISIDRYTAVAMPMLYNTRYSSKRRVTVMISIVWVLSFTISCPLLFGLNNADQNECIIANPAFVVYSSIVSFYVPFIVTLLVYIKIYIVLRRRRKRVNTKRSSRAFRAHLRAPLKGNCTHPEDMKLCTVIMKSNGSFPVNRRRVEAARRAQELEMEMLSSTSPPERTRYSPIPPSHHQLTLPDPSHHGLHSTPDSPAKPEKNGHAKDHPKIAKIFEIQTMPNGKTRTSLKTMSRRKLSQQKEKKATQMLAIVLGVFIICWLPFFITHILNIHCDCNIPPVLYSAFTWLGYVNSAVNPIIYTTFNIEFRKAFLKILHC
T1 sequence (P35462 whole entry): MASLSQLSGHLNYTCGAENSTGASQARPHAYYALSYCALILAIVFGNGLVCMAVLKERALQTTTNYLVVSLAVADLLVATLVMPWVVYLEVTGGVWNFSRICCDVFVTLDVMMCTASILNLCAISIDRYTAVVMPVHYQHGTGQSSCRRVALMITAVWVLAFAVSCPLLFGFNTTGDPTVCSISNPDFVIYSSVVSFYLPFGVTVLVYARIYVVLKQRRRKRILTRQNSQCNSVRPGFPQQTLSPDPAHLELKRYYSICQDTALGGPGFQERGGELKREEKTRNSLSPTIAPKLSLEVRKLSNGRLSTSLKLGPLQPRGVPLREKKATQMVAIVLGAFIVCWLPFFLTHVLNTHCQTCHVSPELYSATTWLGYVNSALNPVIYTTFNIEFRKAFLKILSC
Chain of Mu-type opioid receptor (Mus musculus) (P42866 whole entry, the tested form may be a part): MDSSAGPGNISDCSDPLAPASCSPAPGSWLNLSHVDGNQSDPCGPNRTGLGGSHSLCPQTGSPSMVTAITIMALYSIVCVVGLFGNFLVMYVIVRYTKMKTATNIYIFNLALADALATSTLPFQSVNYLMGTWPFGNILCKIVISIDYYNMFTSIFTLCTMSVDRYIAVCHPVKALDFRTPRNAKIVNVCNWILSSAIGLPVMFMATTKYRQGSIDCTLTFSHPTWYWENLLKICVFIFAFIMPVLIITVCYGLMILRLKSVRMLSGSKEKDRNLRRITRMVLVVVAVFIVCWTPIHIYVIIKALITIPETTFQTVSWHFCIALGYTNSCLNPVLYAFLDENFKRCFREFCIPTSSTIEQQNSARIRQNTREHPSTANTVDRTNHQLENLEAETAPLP
T2 sequence (P42866 whole entry, the tested form may be a part): as above
Chain of Mu-type opioid receptor (Homo sapiens, UniProt P35372) (P35372 whole entry): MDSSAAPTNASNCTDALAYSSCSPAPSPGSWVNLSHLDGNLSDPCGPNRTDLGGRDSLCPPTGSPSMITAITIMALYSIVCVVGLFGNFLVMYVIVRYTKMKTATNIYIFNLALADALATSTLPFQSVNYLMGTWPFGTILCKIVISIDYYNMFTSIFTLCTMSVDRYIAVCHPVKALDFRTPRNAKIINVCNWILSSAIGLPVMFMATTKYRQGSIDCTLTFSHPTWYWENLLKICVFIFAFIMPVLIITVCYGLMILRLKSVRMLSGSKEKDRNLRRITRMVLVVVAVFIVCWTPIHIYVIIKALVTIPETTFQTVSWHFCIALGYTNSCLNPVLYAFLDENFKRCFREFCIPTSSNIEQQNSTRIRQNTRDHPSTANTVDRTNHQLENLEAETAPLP

Row | SMILES | pKi (D(3) dopamine receptor [1]) | pKi (Mu-type opioid receptor [2]) | pKi (D(2) dopamine receptor) | other results
1 | CN(C)C(=O)C(CCN1C[C@H](O)C[C@H]1CN1CCN(c2cccc(C(F)(F)F)n2)CC1)(c1ccccc1)c1ccccc1 | 5.57 | 6.11 | 5.33 | 
2 | CC1CCC(CN2CCN(c3cccc(Cl)c3Cl)CC2)CN1CCC(C(=O)N(C)C)(c1ccccc1)c1ccccc1 (stereo not drawn) | 6.51 | 6.06 | 6.84 | 
3 | CCc1cc(Cl)c(OC)c(N2CCN(C[C@@H]3C[C@@H](O)CN3CCC(C(=O)N(C)C)(c3ccccc3)c3ccccc3)CC2)c1 | 6.95 | 6.42 | 6.06 | pEC50 (D(3) dopamine receptor [3]): 7.60; Activity [4]: inactive; Emax ([5]; filed as partial agonist): 86.1%; pEC50 (Mu-type opioid receptor [6]): 5.48; Emax [7]: inactive; Activity [8]: inactive; pIC50 (D(3) dopamine receptor [9]): 5.53; pEC50 (D(3) dopamine receptor [9]; hek293t): 5.53; Activity [10]: inactive
4 | CCC1(CC)CC(OCCCN2CCN(c3cccc(C(F)(F)F)n3)CC2)(c2ccccn2)CCO1 (stereo not drawn) |  | 6.13 | 5.91 | 
5 | CN(C)C(=O)C(CCN1C[C@H](O)C[C@H]1C(=O)NCCCCN1CCN(c2cccc(Cl)c2Cl)CC1)(c1ccccc1)c1ccccc1 |  | 6.25 |  | pEC50 (Mu-type opioid receptor [6]): 5.74
6 | CN(C)C(=O)C(CCN1C[C@H](O)C[C@H]1C(=O)NCCCCN1CCN(c2cccc(C(F)(F)F)n2)CC1)(c1ccccc1)c1ccccc1 |  | 6.10 |  | pEC50 (Mu-type opioid receptor [6]): 6.33
7 | CN(C)C(=O)C(CCN1CCN(c2cccc(C(F)(F)F)n2)CC1)(c1ccccc1)c1ccccc1 |  | 8.91 |  | 
8 | CN(C)C(=O)C(CCN1CCN(c2nsc3ccccc23)CC1)(c1ccccc1)c1ccccc1 |  | 9.44 | 6.33 | 
9 | COc1ccccc1[C@@H]1C[C@H]1NCCC(C(=O)N(C)C)(c1ccccc1)c1ccccc1 (relative stereo) |  | 7.26 |  | 
10 | Clc1cccc(N2CCN(CCCOC3(c4ccccn4)CCOCC3)CC2)c1Cl |  | 5.76 |  | 
11 | FC(F)(F)c1cccc(N2CCN(CCC3(c4ccccn4)CCOC4(CCCC4)C3)CC2)n1 (stereo not drawn) | 6.13 | 6.78 | 5.27 | 
12 | CN(C)C(=O)C(CCN1C[C@H](O)C[C@H]1CN1CCN(c2cccc(Cl)c2Cl)CC1)(c1ccccc1)c1ccccc1 | 6.61 | 6.28 | 5.93 | Activity [4]: inactive; Emax ([5]; filed as partial agonist): 73.6%; pEC50 (Mu-type opioid receptor [6]): 5.46; Emax [7]: 12.7%; Activity [8]: inactive; Activity (D(3) dopamine receptor [9]): inactive; pEC50 (Mu-type opioid receptor [11]): 5.48
13 | C[C@@H](NC(=O)[C@@H](N)Cc1ccc(O)cc1)C(=O)NCC(=O)N(C)[C@@H](Cc1ccccc1)C(=O)NCCO |  |  |  | Emax [12]: 98.5%; Emax [13]: 98.7%
14 | CCc1cc(Cl)c(OC)c(N2CCN(Cc3cn(CCC(C(=O)N(C)C)(c4ccccc4)c4ccccc4)nn3)CC2)c1 |  | 5.62 |  | 
15 | Clc1cccc(N2CCN(CCCCNCCC3(c4ccccn4)CCOCC3)CC2)c1Cl |  | 5.84 |  | 
16 | Clc1ccc([C@@H]2C[C@H]2NCCC2(c3ccccn3)CCOCC2)cc1 (relative stereo) |  | 5.80 |  | 
17 | CCC1(CC)CC(OCCCNCc2cccc(Cl)c2Cl)(c2ccccn2)CCO1 (stereo not drawn) | 5.93 | 6.27 | 4.87 | 

Row | SMILES | pKi (D(3) dopamine receptor [1]) | pKi (Mu-type opioid receptor [2]) | pKi (D(2) dopamine receptor) | other results
18 | CCc1cc(Cl)c(OC)c(N2CCN(CCCCc3cn(CCC(C(=O)N(C)C)(c4ccccc4)c4ccccc4)nn3)CC2)c1 |  | 5.67 |  | 
19 | FC(F)(F)c1cccc(N2CCN(CCC3(c4ccccn4)CCOCC3)CC2)n1 |  | 5.78 |  | 
20 | CCC1(CC)CC(OCCCN2CCN(c3cccc(Cl)c3Cl)CC2)(c2ccccn2)CCO1 (stereo not drawn) | 7.66 | 5.64 | 6.91 | 
21 | CN(C)C(=O)C(CCN[C@@H]1C[C@H]1c1ccc(Cl)cc1)(c1ccccc1)c1ccccc1 (relative stereo) |  | 7.91 |  | 
22 | COc1ccsc1CNCC[C@@]1(c2ccccn2)CCOC2(CCCC2)C1 [OLICERIDINE] | 5.16 |  | 4.08 | Emax [4]: 49.1%; Emax [5]: 93.2%; Emax [7]: 31.4%
23 | Clc1cccc(N2CCN(CCC3(c4ccccn4)CCOCC3)CC2)c1Cl |  | 6.16 |  | pEC50 (Mu-type opioid receptor [14]): 5.80; pEC50 (Mu-type opioid receptor [15]): 5.19; pEC50 (Mu-type opioid receptor [16]): 6.07
24 | CN(C)C(=O)C(CCN1C[C@H](F)C[C@H]1C(=O)NCCCCN1CCN(c2cccc(Cl)c2Cl)CC1)(c1ccccc1)c1ccccc1 |  | 6.10 |  | 
25 | Fc1cncc(CNCC[C@@]2(c3ccccn3)CCOC3(CCCC3)C2)c1 | 4.07 | 7.26 | < 4.00 | 
26 | FC(F)(F)c1cccc(N2CCN(CCCOC3(c4ccccn4)CCOCC3)CC2)n1 |  | 5.68 |  | 
27 | CN(C)C(=O)C(CCN[C@@H]1C[C@H]1c1ccc(F)cc1)(c1ccccc1)c1ccccc1 (relative stereo) |  | 7.33 |  | 
28 | FC(F)(F)c1cccc(N2CCN(CCCOC3(c4ccccn4)CCOC4(CCCC4)C3)CC2)n1 (stereo not drawn) | 6.54 | 5.79 | 5.88 | 
29 | CCCN(CCC(C(=O)N(C)C)(c1ccccc1)c1ccccc1)[C@@H]1C[C@H]1c1ccc(Cl)cc1 (relative stereo) |  | 7.51 |  | 
30 | CN(C)C(=O)C(CCN1C[C@H](F)C[C@H]1C(=O)NCCCCN1CCN(c2cccc(C(F)(F)F)n2)CC1)(c1ccccc1)c1ccccc1 |  | 6.72 |  | pEC50 (Mu-type opioid receptor [6]): 5.94; pEC50 (Mu-type opioid receptor [11]): 5.24
31 | CCC1(CC)CC(OCCCNCc2cccc(C(F)(F)F)n2)(c2ccccn2)CCO1 (stereo not drawn) | 5.57 | 5.60 |  | 
32 | COc1ccc([C@@H]2C[C@H]2NCCC(C(=O)N(C)C)(c2ccccc2)c2ccccc2)cc1 (relative stereo) |  | 7.09 |  | 
33 | CN(C)C(=O)C(CCN(CCO)[C@@H]1C[C@H]1c1ccc(Cl)cc1)(c1ccccc1)c1ccccc1 (relative stereo) |  | 7.57 | 5.13 | 
